Molecular target: T1, Integrin alpha-V/beta-6 (Homo sapiens, UniProt P06756+P18564)
Assay: Inhibition of integrin alpha-v/beta-6 mediated UCLAP-3 cell adhesion to fibronectin
Assay type: functional, cell-based

T1 sequence (P06756 31-889 limits assumed): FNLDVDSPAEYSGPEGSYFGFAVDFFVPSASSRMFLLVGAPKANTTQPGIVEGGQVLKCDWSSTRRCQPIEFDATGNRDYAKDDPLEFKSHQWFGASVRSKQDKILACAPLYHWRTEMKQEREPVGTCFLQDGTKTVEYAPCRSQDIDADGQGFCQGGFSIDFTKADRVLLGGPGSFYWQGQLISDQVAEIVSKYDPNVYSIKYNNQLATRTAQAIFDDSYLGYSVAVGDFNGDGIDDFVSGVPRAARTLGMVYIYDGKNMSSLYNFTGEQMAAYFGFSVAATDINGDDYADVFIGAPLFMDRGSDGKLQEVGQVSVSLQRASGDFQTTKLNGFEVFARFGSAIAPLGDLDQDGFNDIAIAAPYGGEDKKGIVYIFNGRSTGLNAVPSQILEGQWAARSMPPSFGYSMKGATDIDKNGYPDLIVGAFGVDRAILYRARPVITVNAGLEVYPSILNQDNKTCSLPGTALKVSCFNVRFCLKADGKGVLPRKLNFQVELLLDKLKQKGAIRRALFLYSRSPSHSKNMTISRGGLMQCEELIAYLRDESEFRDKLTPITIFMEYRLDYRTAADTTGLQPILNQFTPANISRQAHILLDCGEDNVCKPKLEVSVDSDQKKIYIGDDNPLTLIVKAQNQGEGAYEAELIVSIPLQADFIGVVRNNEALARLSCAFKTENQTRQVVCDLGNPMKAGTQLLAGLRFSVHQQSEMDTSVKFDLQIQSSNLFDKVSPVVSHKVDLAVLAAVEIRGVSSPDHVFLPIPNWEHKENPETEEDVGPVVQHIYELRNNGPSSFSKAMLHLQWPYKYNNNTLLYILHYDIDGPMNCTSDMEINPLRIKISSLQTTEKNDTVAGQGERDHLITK
T1 sequence (P06756 891-1048 limits assumed): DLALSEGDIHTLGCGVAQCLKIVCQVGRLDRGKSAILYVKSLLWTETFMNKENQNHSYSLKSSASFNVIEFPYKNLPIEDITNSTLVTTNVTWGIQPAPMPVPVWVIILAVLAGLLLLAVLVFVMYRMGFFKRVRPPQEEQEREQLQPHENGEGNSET
T1 sequence (P18564 22-788 limits assumed): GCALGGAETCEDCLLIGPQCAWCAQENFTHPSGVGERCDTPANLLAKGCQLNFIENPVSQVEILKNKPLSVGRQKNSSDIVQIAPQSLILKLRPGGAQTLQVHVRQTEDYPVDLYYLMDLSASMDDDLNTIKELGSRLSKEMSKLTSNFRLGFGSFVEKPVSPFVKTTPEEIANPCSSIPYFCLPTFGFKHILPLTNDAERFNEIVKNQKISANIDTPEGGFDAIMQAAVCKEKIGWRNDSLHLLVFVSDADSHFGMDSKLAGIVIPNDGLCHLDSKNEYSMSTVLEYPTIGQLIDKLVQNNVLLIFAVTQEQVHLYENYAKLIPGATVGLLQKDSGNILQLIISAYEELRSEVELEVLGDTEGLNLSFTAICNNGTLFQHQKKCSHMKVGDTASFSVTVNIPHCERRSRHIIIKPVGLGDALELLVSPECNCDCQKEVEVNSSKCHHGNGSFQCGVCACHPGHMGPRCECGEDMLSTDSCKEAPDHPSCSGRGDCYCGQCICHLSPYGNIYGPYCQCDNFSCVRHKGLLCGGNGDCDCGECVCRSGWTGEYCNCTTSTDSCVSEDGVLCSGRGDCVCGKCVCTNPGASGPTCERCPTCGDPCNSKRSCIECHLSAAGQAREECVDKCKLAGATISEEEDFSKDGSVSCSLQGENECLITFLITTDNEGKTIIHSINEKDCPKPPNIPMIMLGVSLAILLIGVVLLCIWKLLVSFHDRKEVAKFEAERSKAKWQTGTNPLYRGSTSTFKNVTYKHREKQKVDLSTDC

Structure (SMILES)	IC50 [nM]
Cc1ccnc(NCCCCC(=O)NNC(=O)CC(CC(=O)O)c2cc(Cl)cc(Cl)c2)c1 (centres undefined)	1600
O=C(O)CC(NC(=O)CNC(=O)CCCCNc1ccccn1)c1ccc(-c2ccccc2)cc1 (centres undefined)	100
N=C(N)NCCCCC(=O)NNC(=O)NC(CC(=O)O)c1ccccc1 (centres undefined)	9600
Cc1ccnc(NCCCC(=O)NCC(=O)NC(CC(=O)O)c2ccc(-c3cccc4ccccc34)cc2)c1 (centres undefined)	200
C[C@H]1C(=O)N[C@@H](CCCN=C(N)N)C(=O)NCC(=O)N[C@@H](CC(=O)O)C(=O)N[C@H](Cc2ccccc2)C(=O)N1C	37000
Cc1ccnc(NCCCCC(=O)NNC(=O)CC(CC(=O)O)c2ccc(-c3ccccc3)cc2)c1 (centres undefined)	3800
Cc1ccnc(NCCCCC(=O)NCC(=O)NC(CC(=O)O)c2cc(Cl)cc(Cl)c2)c1 (centres undefined)	300
Cc1ccnc(NCCCCC(=O)NNC(=O)NC(CC(=O)O)c2cc(Cl)cc(Cl)c2)c1 (centres undefined)	300
O=C(O)CC(NC(=O)CNC(=O)CCCNc1ccccn1)c1cccc([N+](=O)[O-])c1 (centres undefined)	90
Cc1ccnc(NCCCCCCC(=O)NC(CC(=O)O)c2cccc([N+](=O)[O-])c2)c1 (centres undefined)	2100
Cc1ccnc(NCCCC(=O)NCC(=O)NC(CC(=O)O)c2cccc(OC(F)(F)F)c2)c1 (centres undefined)	30

Molecular target: T2, Integrin alpha-V/beta-5 (Homo sapiens, UniProt P06756+P18084)
Assay: Inhibition of vitronectin binding to recombinant human alphaV-beta5 integrin
Assay type: protein-complex assay
In short: (§1)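 Isolated-integrin ELISA. Plates were coated by adsorption from neutral buffer with 1 µg mL^-1 integrin: recombinant human αvβ3, αvβ5 or αvβ6, or αIIbβ3 isolated from human platelets. The plate was blocked with BSA. Biotinylated ligand (1 µg mL^-1) was added with serial inhibitor dilutions: human serum vitronectin for αvβ3/αvβ5, fibronectin for αvβ6, fibrinogen for αIIbβ3. Bound biotin was detected with peroxidase anti-biotin and TMB.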

T2 sequence (P06756 31-889 limits assumed): as the sequence (P06756 31-889 limits assumed) above
T2 sequence (P06756 891-1048 limits assumed): as the sequence (P06756 891-1048 limits assumed) above
T2 sequence (P18084 24-799 limits assumed): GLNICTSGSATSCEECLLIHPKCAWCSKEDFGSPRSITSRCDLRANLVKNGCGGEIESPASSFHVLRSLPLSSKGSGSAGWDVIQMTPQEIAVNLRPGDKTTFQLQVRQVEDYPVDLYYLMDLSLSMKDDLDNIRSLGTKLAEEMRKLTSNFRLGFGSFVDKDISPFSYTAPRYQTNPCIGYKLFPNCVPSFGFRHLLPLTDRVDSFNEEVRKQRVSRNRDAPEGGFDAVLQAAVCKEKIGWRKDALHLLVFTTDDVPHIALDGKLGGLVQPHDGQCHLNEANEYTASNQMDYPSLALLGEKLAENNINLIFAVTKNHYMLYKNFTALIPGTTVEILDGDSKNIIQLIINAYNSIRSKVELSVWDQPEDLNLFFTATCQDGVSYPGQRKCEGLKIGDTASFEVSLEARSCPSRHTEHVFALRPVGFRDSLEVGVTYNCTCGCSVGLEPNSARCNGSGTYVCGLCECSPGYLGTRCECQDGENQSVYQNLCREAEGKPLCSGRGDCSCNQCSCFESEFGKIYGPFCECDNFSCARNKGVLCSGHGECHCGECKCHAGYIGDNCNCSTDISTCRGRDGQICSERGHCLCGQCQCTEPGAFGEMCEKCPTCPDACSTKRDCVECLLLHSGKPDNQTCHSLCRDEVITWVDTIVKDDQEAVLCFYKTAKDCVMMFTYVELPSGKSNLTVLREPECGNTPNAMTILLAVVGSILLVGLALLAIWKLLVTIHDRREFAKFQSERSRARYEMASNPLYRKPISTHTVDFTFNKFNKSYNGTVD

Structure (SMILES)	IC50 [nM]
Cc1ccnc(NCCCCC(=O)NNC(=O)CC(CC(=O)O)c2cc(Cl)cc(Cl)c2)c1 (centres undefined)	5700
O=C(O)CC(NC(=O)CNC(=O)CCCCNc1ccccn1)c1ccc(-c2ccccc2)cc1 (centres undefined)	2670
N=C(N)NCCCCC(=O)NNC(=O)NC(CC(=O)O)c1ccccc1 (centres undefined)	26
Cc1ccnc(NCCCC(=O)NCC(=O)NC(CC(=O)O)c2ccc(-c3cccc4ccccc34)cc2)c1 (centres undefined)	5170
C[C@H]1C(=O)N[C@@H](CCCN=C(N)N)C(=O)NCC(=O)N[C@@H](CC(=O)O)C(=O)N[C@H](Cc2ccccc2)C(=O)N1C	662
Cc1ccnc(NCCCCC(=O)NNC(=O)CC(CC(=O)O)c2ccc(-c3ccccc3)cc2)c1 (centres undefined)	8700
Cc1ccnc(NCCCCC(=O)NCC(=O)NC(CC(=O)O)c2cc(Cl)cc(Cl)c2)c1 (centres undefined)	350
Cc1ccnc(NCCCCC(=O)NNC(=O)NC(CC(=O)O)c2cc(Cl)cc(Cl)c2)c1 (centres undefined)	2500
O=C(O)CC(NC(=O)CNC(=O)CCCNc1ccccn1)c1cccc([N+](=O)[O-])c1 (centres undefined)	42
Cc1ccnc(NCCCCCCC(=O)NC(CC(=O)O)c2cccc([N+](=O)[O-])c2)c1 (centres undefined)	1600
Cc1ccnc(NCCCC(=O)NCC(=O)NC(CC(=O)O)c2cccc(OC(F)(F)F)c2)c1 (centres undefined)	39

Molecular target: T3, Integrin alpha-V/beta-3 (Homo sapiens, UniProt P05106+P06756)
Assay: Inhibition of vitronectin binding to recombinant human alphaV-beta3 integrin
Assay type: protein-complex assay
In short: as §1

T3 sequence (P05106 27-788 limits assumed): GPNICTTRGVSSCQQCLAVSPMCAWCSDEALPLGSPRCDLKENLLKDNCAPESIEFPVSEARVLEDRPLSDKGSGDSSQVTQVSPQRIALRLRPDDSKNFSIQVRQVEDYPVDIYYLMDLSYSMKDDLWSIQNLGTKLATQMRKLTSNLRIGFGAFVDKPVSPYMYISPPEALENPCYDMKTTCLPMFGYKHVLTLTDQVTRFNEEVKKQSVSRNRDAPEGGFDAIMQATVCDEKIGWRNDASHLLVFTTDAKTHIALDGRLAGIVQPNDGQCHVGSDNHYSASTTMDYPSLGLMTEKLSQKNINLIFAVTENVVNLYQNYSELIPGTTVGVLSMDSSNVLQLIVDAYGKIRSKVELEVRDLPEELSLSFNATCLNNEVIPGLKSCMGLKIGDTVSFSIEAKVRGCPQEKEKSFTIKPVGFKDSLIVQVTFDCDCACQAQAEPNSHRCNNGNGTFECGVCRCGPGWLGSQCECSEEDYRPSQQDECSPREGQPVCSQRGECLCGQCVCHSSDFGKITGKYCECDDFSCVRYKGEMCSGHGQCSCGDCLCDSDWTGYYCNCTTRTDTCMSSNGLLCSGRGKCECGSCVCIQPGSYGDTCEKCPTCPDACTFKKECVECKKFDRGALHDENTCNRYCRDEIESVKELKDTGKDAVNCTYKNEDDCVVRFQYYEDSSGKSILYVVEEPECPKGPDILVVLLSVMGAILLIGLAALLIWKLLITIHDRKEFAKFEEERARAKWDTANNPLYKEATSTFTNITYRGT
T3 sequence (P06756 31-889 limits assumed): as the sequence (P06756 31-889 limits assumed) above
T3 sequence (P06756 891-1048 limits assumed): as the sequence (P06756 891-1048 limits assumed) above

Structure (SMILES)	IC50 [nM]
Cc1ccnc(NCCCCC(=O)NNC(=O)CC(CC(=O)O)c2cc(Cl)cc(Cl)c2)c1 (centres undefined)	6
O=C(O)CC(NC(=O)CNC(=O)CCCCNc1ccccn1)c1ccc(-c2ccccc2)cc1 (centres undefined)	0.45
Cc1ccnc(NCCCC(=O)NCC(=O)NC(CC(=O)O)c2ccc(-c3cccc4ccccc34)cc2)c1 (centres undefined)	8
Cc1ccnc(NCCCCC(=O)NNC(=O)CC(CC(=O)O)c2ccc(-c3ccccc3)cc2)c1 (centres undefined)	4
Cc1ccnc(NCCCCC(=O)NCC(=O)NC(CC(=O)O)c2cc(Cl)cc(Cl)c2)c1 (centres undefined)	53
Cc1ccnc(NCCCCC(=O)NNC(=O)NC(CC(=O)O)c2cc(Cl)cc(Cl)c2)c1 (centres undefined)	64
O=C(O)CC(NC(=O)CNC(=O)CCCNc1ccccn1)c1cccc([N+](=O)[O-])c1 (centres undefined)	13
Cc1ccnc(NCCCCCCC(=O)NC(CC(=O)O)c2cccc([N+](=O)[O-])c2)c1 (centres undefined)	53
Cc1ccnc(NCCCC(=O)NCC(=O)NC(CC(=O)O)c2cccc(OC(F)(F)F)c2)c1 (centres undefined)	14

Molecular target: T2, Integrin alpha-V/beta-5
Assay: Inhibition of integrin alpha-v/beta-5 mediated UCLAP-3 cell adhesion on vitronectin
Assay type: functional, cell-based
In short: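 UCLAP-3 human lung adenocarcinoma cells attach to vitronectin exclusively via αvβ5. Freshly harvested cells were plated on vitronectin-coated surfaces into serial inhibitor dilutions. Attachment was measured at 1 h by lysosomal hexosaminidase cell count. IC50 by curve fitting, mean of two independent determinations.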

Structure (SMILES)	IC50 [nM]
Cc1ccnc(NCCCCC(=O)NNC(=O)CC(CC(=O)O)c2cc(Cl)cc(Cl)c2)c1 (centres undefined)	18000
O=C(O)CC(NC(=O)CNC(=O)CCCCNc1ccccn1)c1ccc(-c2ccccc2)cc1 (centres undefined)	26000
N=C(N)NCCCCC(=O)NNC(=O)NC(CC(=O)O)c1ccccc1 (centres undefined)	43000
Cc1ccnc(NCCCC(=O)NCC(=O)NC(CC(=O)O)c2ccc(-c3cccc4ccccc34)cc2)c1 (centres undefined)	20000
C[C@H]1C(=O)N[C@@H](CCCN=C(N)N)C(=O)NCC(=O)N[C@@H](CC(=O)O)C(=O)N[C@H](Cc2ccccc2)C(=O)N1C	1300
Cc1ccnc(NCCCCC(=O)NNC(=O)CC(CC(=O)O)c2ccc(-c3ccccc3)cc2)c1 (centres undefined)	24000
Cc1ccnc(NCCCCC(=O)NCC(=O)NC(CC(=O)O)c2cc(Cl)cc(Cl)c2)c1 (centres undefined)	2000
Cc1ccnc(NCCCCC(=O)NNC(=O)NC(CC(=O)O)c2cc(Cl)cc(Cl)c2)c1 (centres undefined)	5000
O=C(O)CC(NC(=O)CNC(=O)CCCNc1ccccn1)c1cccc([N+](=O)[O-])c1 (centres undefined)	1200
Cc1ccnc(NCCCCCCC(=O)NC(CC(=O)O)c2cccc([N+](=O)[O-])c2)c1 (centres undefined)	21000
Cc1ccnc(NCCCC(=O)NCC(=O)NC(CC(=O)O)c2cccc(OC(F)(F)F)c2)c1 (centres undefined)	27000

Molecular target: Integrin alpha-IIb/beta-3 (Homo sapiens, UniProt P05106+P08514)
Assay: Inhibition of fibrinogen binding to human platelet glycoprotein alpha IIb beta3 integrin

Chain of Integrin alpha-IIb/beta-3 (P05106 27-788 limits assumed): as the sequence (P05106 27-788 limits assumed) above
Chain of Integrin alpha-IIb/beta-3 (P08514 32-887 limits assumed): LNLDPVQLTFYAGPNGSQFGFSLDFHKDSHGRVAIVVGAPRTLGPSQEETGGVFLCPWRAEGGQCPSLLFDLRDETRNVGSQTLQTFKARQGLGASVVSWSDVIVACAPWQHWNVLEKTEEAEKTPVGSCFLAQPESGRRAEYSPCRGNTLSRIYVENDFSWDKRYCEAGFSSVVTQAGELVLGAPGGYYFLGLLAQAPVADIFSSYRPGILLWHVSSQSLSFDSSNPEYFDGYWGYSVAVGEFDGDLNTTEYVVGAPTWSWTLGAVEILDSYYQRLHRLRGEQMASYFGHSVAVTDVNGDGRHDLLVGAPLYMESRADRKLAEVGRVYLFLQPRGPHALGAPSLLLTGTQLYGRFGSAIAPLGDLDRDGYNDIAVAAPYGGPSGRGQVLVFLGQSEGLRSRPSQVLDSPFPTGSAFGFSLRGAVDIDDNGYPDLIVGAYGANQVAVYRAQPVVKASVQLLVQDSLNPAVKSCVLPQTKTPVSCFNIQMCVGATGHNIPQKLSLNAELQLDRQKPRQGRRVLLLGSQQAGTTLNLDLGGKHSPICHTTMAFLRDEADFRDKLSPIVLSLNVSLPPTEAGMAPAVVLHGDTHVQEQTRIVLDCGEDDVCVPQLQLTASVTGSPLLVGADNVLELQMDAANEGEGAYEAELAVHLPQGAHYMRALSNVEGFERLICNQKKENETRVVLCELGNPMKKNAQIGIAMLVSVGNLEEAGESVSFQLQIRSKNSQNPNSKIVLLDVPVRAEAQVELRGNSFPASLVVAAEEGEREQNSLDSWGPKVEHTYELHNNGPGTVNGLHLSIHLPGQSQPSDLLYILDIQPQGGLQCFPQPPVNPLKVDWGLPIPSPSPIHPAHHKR
Chain of Integrin alpha-IIb/beta-3 (P08514 891-1039 limits assumed): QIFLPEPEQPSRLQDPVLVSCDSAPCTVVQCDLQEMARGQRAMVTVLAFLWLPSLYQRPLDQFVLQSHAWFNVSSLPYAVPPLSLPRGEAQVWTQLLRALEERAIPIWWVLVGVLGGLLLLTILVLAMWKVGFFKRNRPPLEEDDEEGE

Structure (SMILES)	IC50 [nM]
Cc1ccnc(NCCCCC(=O)NNC(=O)CC(CC(=O)O)c2cc(Cl)cc(Cl)c2)c1 (centres undefined)	> 10000
O=C(O)CC(NC(=O)CNC(=O)CCCCNc1ccccn1)c1ccc(-c2ccccc2)cc1 (centres undefined)	4050
Cc1ccnc(NCCCC(=O)NCC(=O)NC(CC(=O)O)c2ccc(-c3cccc4ccccc34)cc2)c1 (centres undefined)	4230
C[C@H]1C(=O)N[C@@H](CCCN=C(N)N)C(=O)NCC(=O)N[C@@H](CC(=O)O)C(=O)N[C@H](Cc2ccccc2)C(=O)N1C	6000
Cc1ccnc(NCCCCC(=O)NNC(=O)CC(CC(=O)O)c2ccc(-c3ccccc3)cc2)c1 (centres undefined)	3000
Cc1ccnc(NCCCCC(=O)NCC(=O)NC(CC(=O)O)c2cc(Cl)cc(Cl)c2)c1 (centres undefined)	> 10000
Cc1ccnc(NCCCCC(=O)NNC(=O)NC(CC(=O)O)c2cc(Cl)cc(Cl)c2)c1 (centres undefined)	> 10000
O=C(O)CC(NC(=O)CNC(=O)CCCNc1ccccn1)c1cccc([N+](=O)[O-])c1 (centres undefined)	7300
Cc1ccnc(NCCCCCCC(=O)NC(CC(=O)O)c2cccc([N+](=O)[O-])c2)c1 (centres undefined)	580
Cc1ccnc(NCCCC(=O)NCC(=O)NC(CC(=O)O)c2cccc(OC(F)(F)F)c2)c1 (centres undefined)	> 10000

Molecular target: T3, Integrin alpha-V/beta-3
Assay: Inhibition of integrin alpha-v/beta-3 mediated M21 cell adhesion to vitronectin with monoclonal antibody P1F6
Assay type: functional, cell-based
In short: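 M21 human melanoma cells were freshly harvested and plated on vitronectin-coated surfaces into serial inhibitor dilutions, with αvβ5-blocking mAb P1F6 present so attachment is αvβ3-dependent. Attached cells were counted after 1 h by lysosomal hexosaminidase. IC50 by curve fitting, mean of two independent determinations.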

Structure (SMILES)	IC50 [nM]
Cc1ccnc(NCCCCC(=O)NNC(=O)CC(CC(=O)O)c2cc(Cl)cc(Cl)c2)c1 (centres undefined)	20000
O=C(O)CC(NC(=O)CNC(=O)CCCCNc1ccccn1)c1ccc(-c2ccccc2)cc1 (centres undefined)	9500
N=C(N)NCCCCC(=O)NNC(=O)NC(CC(=O)O)c1ccccc1 (centres undefined)	> 50000
Cc1ccnc(NCCCC(=O)NCC(=O)NC(CC(=O)O)c2ccc(-c3cccc4ccccc34)cc2)c1 (centres undefined)	3000
C[C@H]1C(=O)N[C@@H](CCCN=C(N)N)C(=O)NCC(=O)N[C@@H](CC(=O)O)C(=O)N[C@H](Cc2ccccc2)C(=O)N1C	3900
Cc1ccnc(NCCCCC(=O)NNC(=O)CC(CC(=O)O)c2ccc(-c3ccccc3)cc2)c1 (centres undefined)	970
Cc1ccnc(NCCCCC(=O)NCC(=O)NC(CC(=O)O)c2cc(Cl)cc(Cl)c2)c1 (centres undefined)	16000
Cc1ccnc(NCCCCC(=O)NNC(=O)NC(CC(=O)O)c2cc(Cl)cc(Cl)c2)c1 (centres undefined)	12000
O=C(O)CC(NC(=O)CNC(=O)CCCNc1ccccn1)c1cccc([N+](=O)[O-])c1 (centres undefined)	6900
Cc1ccnc(NCCCCCCC(=O)NC(CC(=O)O)c2cccc([N+](=O)[O-])c2)c1 (centres undefined)	> 50000
Cc1ccnc(NCCCC(=O)NCC(=O)NC(CC(=O)O)c2cccc(OC(F)(F)F)c2)c1 (centres undefined)	24000

Molecular target: T1, Integrin alpha-V/beta-6
Assay: Inhibition of fibronectin binding to recombinant human alphaV-beta6 integrin
Assay type: protein-complex assay
In short: as §1

Structure (SMILES)	IC50 [nM]
Cc1ccnc(NCCCCC(=O)NNC(=O)CC(CC(=O)O)c2cc(Cl)cc(Cl)c2)c1 (centres undefined)	44
O=C(O)CC(NC(=O)CNC(=O)CCCCNc1ccccn1)c1ccc(-c2ccccc2)cc1 (centres undefined)	0.6
N=C(N)NCCCCC(=O)NNC(=O)NC(CC(=O)O)c1ccccc1 (centres undefined)	460
Cc1ccnc(NCCCC(=O)NCC(=O)NC(CC(=O)O)c2ccc(-c3cccc4ccccc34)cc2)c1 (centres undefined)	0.04
C[C@H]1C(=O)N[C@@H](CCCN=C(N)N)C(=O)NCC(=O)N[C@@H](CC(=O)O)C(=O)N[C@H](Cc2ccccc2)C(=O)N1C	2400
Cc1ccnc(NCCCCC(=O)NNC(=O)CC(CC(=O)O)c2ccc(-c3ccccc3)cc2)c1 (centres undefined)	53
Cc1ccnc(NCCCCC(=O)NCC(=O)NC(CC(=O)O)c2cc(Cl)cc(Cl)c2)c1 (centres undefined)	0.4
Cc1ccnc(NCCCCC(=O)NNC(=O)NC(CC(=O)O)c2cc(Cl)cc(Cl)c2)c1 (centres undefined)	1.7
O=C(O)CC(NC(=O)CNC(=O)CCCNc1ccccn1)c1cccc([N+](=O)[O-])c1 (centres undefined)	4
Cc1ccnc(NCCCCCCC(=O)NC(CC(=O)O)c2cccc([N+](=O)[O-])c2)c1 (centres undefined)	61
Cc1ccnc(NCCCC(=O)NCC(=O)NC(CC(=O)O)c2cccc(OC(F)(F)F)c2)c1 (centres undefined)	0.15

Reference: ChEMBL document CHEMBL1135730, “Nanomolar small molecule inhibitors for alphav(beta)6, alphav(beta)5, and alphav(beta)3 integrins” (J Med Chem, 2002)
